The test system of assay [1] is Bacillus subtilis. The assay can be described thus: Antimicrobial activity against Bacillus subtilis assessed as growth inhibition at 91 ug/ml after 24 hrs by spectrophotometry. Type of assay: functional. As to conditions: read-out: GI. The gist of the method:
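Primary screen of Bacillus subtilis growth in the presence of test compound at 91 µg/mL.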

The test system of assay [2] is Pseudomonas fluorescens. As to the kind of experiment: Antimicrobial activity against Pseudomonas fluorescens assessed as growth inhibition at 91 ug/ml after 24 hrs by spectrophotometry. The class given is functional. Particulars: read-out: GI.
Assay [3] deals with KB. As to the kind of experiment: Cytotoxicity against human KB cells assessed as growth inhibition at 50 ug/ml after 24 hrs by crystal violet staining method. Particulars: read-out: GI. Type of assay: functional.
Assay [4] has as its system Bacillus subtilis. As to the kind of experiment: Antimicrobial activity against Bacillus subtilis assessed as growth inhibition at 75 ug/ml after 24 hrs by spectrophotometry. Type of assay: functional. As to conditions: read-out: GI.
The subject of assay [5] is KB. The assay can be described thus: Cytotoxicity against human KB cells assessed as growth inhibition at 12.5 ug/ml after 24 hrs by crystal violet staining method. As to conditions: read-out: GI. The class given is functional.
For assay [6], the system named is L1210 (Mus musculus). The assay can be described thus: Potentiation of mitomycin C-induced antitumor activity against mouse L1210 cells allografted in BDF1 mouse administered ip on days 2 to 6 post challenge relative to control.
In assay [7] the test system is L1210 (Mus musculus). The assay can be described thus: Potentiation of actinomycin D-induced antitumor activity against mouse L1210 cells allografted in BDF1 mouse administered ip on days 2 to 6 post challenge relative to control.
Assay [8] concerns Pseudomonas fluorescens. The assay can be described thus: Antimicrobial activity against Pseudomonas fluorescens assessed as growth inhibition at 75 ug/ml after 24 hrs by spectrophotometry. Type of assay: functional. As to conditions: read-out: GI.
The test system of assay [9] is Pseudomonas fluorescens. The assay can be described thus: Antimicrobial activity against Pseudomonas fluorescens assessed as growth inhibition after 24 hrs by spectrophotometry. Type of assay: functional, organism-based.
Assay [10] deals with Bacillus subtilis. The assay can be described thus: Antimicrobial activity against Bacillus subtilis assessed as growth inhibition after 24 hrs by spectrophotometry. The class given is functional, organism-based.
Assay [11] relates to KB. As to the kind of experiment: Cytotoxicity against human KB cells assessed as growth inhibition after 24 hrs by crystal violet staining method. Type of assay: functional, cell-based.

This note sets out measurements from ChEMBL document CHEMBL3243970, “Synthesis and biological activity of some derivatives of thiochroman-4-one and tetrahydrothiapyran-4-one” (1977).

The term T/C denotes the ratio of treated to control.

The structures appear in SMILES notation. Calls of active or inactive are those of the source. The rule behind the calls is not given here.

Regarding `O=C1CCS(=O)(=O)c2ccccc21`, the inhibition of growth at 91 µg/mL stood at 100% in the assay on Bacillus subtilis [1] and 0% with Pseudomonas fluorescens [2]. The inhibition of growth at 50 µg/mL in the assay on KB [3] is 17%.

Turning to `c1n[nH]c2c1CSCC2`, the inhibition of growth at 91 µg/mL with Bacillus subtilis [1] and in the assay on Pseudomonas fluorescens [2] was 0% throughout.

`O=c1[nH]n(-c2ccccc2)c2c1CSCC2`: the inhibition of growth at 91 µg/mL with Bacillus subtilis [1] and in the assay on Pseudomonas fluorescens [2] was 0% in each case.

Consider `O=S1(=O)Cc2cn[nH]c2-c2ccccc21`, for which the inhibition of growth at 91 µg/mL in the assay with Bacillus subtilis [1] came out at 0%.

As for `c1ccc2c(c1)SCc1cn[nH]c1-2`, the values for the inhibition of growth at 75 µg/mL in the assay with Bacillus subtilis [4] and in the assay on Pseudomonas fluorescens [8] were 100% and 0%, respectively. The inhibition of growth at 12.5 µg/mL in the assay on KB [5] is 28%. Besides, the T/C with L1210 (Mus musculus) [6] amounted to 10%. For the same compound, the outcome in the assay on L1210 (Mus musculus) [7] was inactive.

As for `c1ccc(-n2ncc3c2-c2ccccc2SC3)cc1`, the “growth inhibition (GI)” value in the assay with Pseudomonas fluorescens [9], in the assay on Bacillus subtilis [10] and in the assay on KB [11] was “inactive” each time.

Take `O=S1(=O)Cc2cnoc2-c2ccccc21`: the inhibition of growth at 91 µg/mL with Bacillus subtilis [1] amounted to 0%.

Take `O=C1NN=C2CCSCC12` (centres undefined): the inhibition of growth at 91 µg/mL in the assay with Bacillus subtilis [1] and in the assay on Pseudomonas fluorescens [2] was 0% each time.

For `c1ccc2c(c1)SCc1cnoc1-2`, the inhibition of growth at 91 µg/mL was determined as 100% with Bacillus subtilis [1] and 0% in the assay on Pseudomonas fluorescens [2]. The inhibition of growth at 50 µg/mL in the assay with KB [3] was found to be 100%.

On to `O=S1(=O)Cc2c[n+]([O-])n(-c3ccccc3)c2-c2ccccc21`, for which the inhibition of growth at 91 µg/mL in the assay on Bacillus subtilis [1] and in the assay on Pseudomonas fluorescens [2] was 0% throughout.
